# A selection: hits, their analogues and other compounds. The true share with any hit is near 5.8%.
# Pf Dd2 growth – P. falciparum Dd2 growth inhibitors, primary screen, SYBR Green fluorescence, single dose replicates | hit rate 2.3% among 94,000 | activity change, % at 10 µM | 72 h; active compounds read low; in the data active = activity change below about -80%; inconclusive = no clear call, values can overlap the other calls
# IDH1 R132H inh – inhibitors of IDH1 R132H reductase, primary screen, biochemical, plate reader, single point | Isocitrate dehydrogenase [NADP] cytoplasmic (Homo sapiens), O75874 | diaphorase/resazurin fluorescence, 60 min | inhibition, % at 10 µM | hit rate 0.18% among 70,000 | AID 624101, 2012; in the data active = inhibition above about 34%; inconclusive = no clear call, values can overlap the other calls; inactive = below about 11%;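 also: 0% = DMSO and 100% = no enzyme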
# KDM4C inh – inhibitors of GASC-1 (KDM4C) histone demethylase, primary screen, biochemical, single concentration HTS. GST-KDM4C 2-372, H3K9me3 peptide, LANCE TR-FRET. hit rate 0.15% among 96,000. AID 720574, 2013. inhibition, % at 12.5 µM;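 active = mean replicate inhibition above about 25%, with at least 55% of replicates also reaching it, limit read from the data, passing the limit was not always enough; inconclusive = only one of those two conditions met; inactive = neither condition met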
# Target sequence (Q9H3R0 2-372 limits assumed): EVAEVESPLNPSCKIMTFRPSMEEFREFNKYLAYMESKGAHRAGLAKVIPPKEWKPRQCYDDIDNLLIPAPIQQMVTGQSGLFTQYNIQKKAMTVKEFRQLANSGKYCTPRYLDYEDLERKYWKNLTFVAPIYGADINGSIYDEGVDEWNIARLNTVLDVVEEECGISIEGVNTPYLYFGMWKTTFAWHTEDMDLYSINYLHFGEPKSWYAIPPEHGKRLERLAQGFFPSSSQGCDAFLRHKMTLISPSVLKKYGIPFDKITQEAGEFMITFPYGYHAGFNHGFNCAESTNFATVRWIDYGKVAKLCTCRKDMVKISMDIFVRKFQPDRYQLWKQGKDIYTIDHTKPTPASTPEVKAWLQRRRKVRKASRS
#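 Material: GST-tagged GASC-1 (JMJD2C) catalytic fragment, aa 2-372 / Quantity: enzyme final amount 10 nM / Medium: HEPES buffer, pH 7.5, plus ascorbate / Doses: one test concentration per compound / Incubation: 30 min reaction, 60 min detection, RT / Measured by: LANCE TR-FRET / Read-out: inhibition from TR-FRET ratio decrease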
# T cruzi growth-1 – T. cruzi intracellular proliferation inhibitors, primary screen, cell-based, beta-gal Tulahuen parasites, NIH3T3 host, luminescence | hit rate 5.9% among 77,000 | AID 624255, 2012 | inhibition, % at 8.34 µM | T. cruzi beta-gal in NIH3T3, GalScreen luminescence, 90 h;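 active = mean inhibition above about 93%, with at least 55% of replicates each passing it, limit read from the data, passing the limit was not always enough; inconclusive = only one of those two conditions holds; inactive = neither condition holds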
# T cruzi growth-2 – T. cruzi intracellular proliferation inhibitors, confirmation, cell-based, NIH3T3 host, beta-gal parasite, luminescence, cherry-pick | T. cruzi beta-gal in NIH3T3, GalScreen luminescence, 90 h | inhibition, % at 8.35 µM | shares compounds with T cruzi growth-1 | hit rate 72% among 5,600;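 active = mean replicate inhibition above about 95% and at least 55% of replicates individually reaching it, limit read from the data; inconclusive = only one of the two criteria is met; inactive = neither criterion is met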
# T cruzi growth-3 – inhibitors of intracellular T. cruzi replication, confirmation, NIH3T3 host cells, beta-gal parasites, cherry-pick, set 2; shares compounds with T cruzi growth-1; T. cruzi beta-gal in NIH3T3, GalScreen luminescence, 90 h; inhibition, % at 2.09 µM; hit rate 21% among 5,600; AID 651740, 2012;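 active = mean inhibition above about 95%, with at least 55% of replicates also reaching it, limit read from the data; inconclusive = meets just one of the two conditions; inactive = meets neither condition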;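 also: plate controls were neutral control median for no effect and positive control median for full effect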
# NIH3T3 tox – cytotoxicity in mouse NIH/3T3 fibroblasts, confirmation, cytotoxicity control for T. cruzi proliferation inhibitor project, cell-based, cherry-pick, single point; shares compounds with T cruzi growth-1; cytotoxicity (signal decrease), % at 8.35 µM; NIH/3T3 viability, CellTiter-Glo ATP luminescence, 90 h; hit rate 14% among 5,600; AID 651742, 2012;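 active = mean signal decrease across replicates above about 35% based on untreated-well scatter, with enough replicates individually passing, limit read from the data; inconclusive = no rule stated though some were filed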;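 also: 0% = median of neutral control wells and 100% = median of positive control wells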
# NIH3T3 tox 2 – NIH/3T3 fibroblast cytotoxicity, confirmation, cytotoxicity control, cell-based, cherry-pick, single point, set 2; AID 651744, 2012; shares compounds with T cruzi growth-1; inhibition, % at 24.9 µM; NIH/3T3 viability, CellTiter-Glo ATP luminescence, 90 h; hit rate 56% among 5,600;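 active = mean loss of cell viability signal at or above a set limit, and enough replicates individually reaching it; inconclusive = meets only the mean limit or only the replicate share; inactive = meets neither condition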;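 also: 0% = median of neutral control wells and 100% = median of positive control wells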
# Starred values were filed as active, the others as inactive; ? = inconclusive; . = no result shown; ! = not confirmed by another sample.
SMILES,Pf Dd2 growth,IDH1 R132H inh,KDM4C inh,T cruzi growth-1,T cruzi growth-2,T cruzi growth-3,NIH3T3 tox,NIH3T3 tox 2
Cc1cccc(-c2ccc([C@H]3[C@H]4CN(C(=O)NC(C)C)CCCCN4[C@H]3CO)cc2)c1,18,.,-1,99*,45,8,1,12
CCn1c(SCC(=O)Nc2cccc3ccccc23)nnc1-c1ccco1,.,0,.,.,.,.,.,.
Cc1c(Cl)cccc1NC(=O)CSc1nccc(=O)[nH]1,.,0,.,.,.,.,.,.
C[C@H]1CN([C@@H](C)CO)C(=O)c2cccc(NC(=O)c3nc4ccccc4s3)c2O[C@H]1CN(C)Cc1ccc(C(F)(F)F)cc1,?,0,-4,?,110*,65,34,96*
Cc1cccc(S(=O)(=O)N2CCCCN3[C@H](CO)[C@H](c4ccc(C#CC(C)C)cc4)[C@@H]3C2)c1,-35,.,-1,97*,98*,100*,37*,105*
CC(C)NC(=O)N1[C@H](CO)[C@@H](c2ccc(C#CC3CC3)cc2)[C@@H]1C#N,-33,.,0,?,107*,77,-5,9
O=C(Nc1ccccc1F)N1CCCCN2[C@H](CO)[C@H](c3ccc(C#Cc4ccccc4)cc3)[C@H]2C1,-69,.,-2,42,.,.,.,.
CCNC(=O)[C@@H]1[C@@H](CO)[C@@H]2Cn3c(ccc(-c4ccccc4)c3=O)[C@@H]2N1Cc1ccc2c(c1)OCO2,3,.,1,102*,101*,0,-31,22
O=S(=O)(Cc1ccccc1)N1CCCCN2[C@H](CO)[C@H](c3ccc(-c4ccncc4)cc3)[C@@H]2C1,-2,.,-1,-70,.,.,.,.
OC[C@@H]1[C@@H](c2ccc(C#CC3(O)CCCC3)cc2)[C@H]2CN(Cc3ccccc3F)CCCCN12,-26,.,-1,105*,67,20,1,58*
Cc1ccc(C2CC(=O)NC(SCC(=O)OC(C)C)=C2C#N)cc1 (stereo unspecified),.,-1,.,.,.,.,.,.
COc1cccc(S(=O)(=O)N2CCCCN3[C@H](CO)[C@H](c4ccc(-c5cccnc5)cc4)[C@H]3C2)c1,-38,.,-1,110*,97*,66,33,35*
CN(C)S(=O)(=O)c1ccc(NC(=O)CCC(=O)O)cc1,.,-1,.,.,.,.,.,.
Cc1cccc(S(=O)(=O)N2CCCCN3[C@H](C2)[C@@H](c2ccc(-c4ccccc4)cc2)[C@@H]3CO)c1,-25,.,.,77,.,.,.,.
C/C=C/c1cnc2c(c1)C(=O)N([C@@H](C)CO)C[C@H](C)[C@H](CN(C)Cc1ccccc1F)O2,5,0,-2,.,.,.,.,.
COc1cccc(C(=O)Nc2ccc3c(c2)OC[C@@H](C)N(CCc2ccccc2)C[C@H](C)[C@H](OC)CN(C)C3=O)c1,-41,-1,4,88,.,.,.,.
C[C@H]1CN([C@@H](C)CO)S(=O)(=O)c2ccc(C#CCN(C)C)cc2O[C@H]1CN(C)Cc1ccccc1F,-45,0,5,100*,96*,45,8,34*
CCCC#Cc1ccc([C@@H]2[C@@H](CO)N(C(=O)C3CCC3)[C@H]2C#N)cc1,-35,.,-1,92,.,.,.,.
C[C@@H]1CN([C@@H](C)CO)S(=O)(=O)c2ccc(-c3cccc(F)c3)cc2O[C@H]1CN(C)C(=O)Nc1cc(F)ccc1F,-44,3,8,115*,101*,63,51*,57*
C[C@H](CO)N1C[C@H](C)[C@@H](CN(C)Cc2ccc(C(=O)Nc3ccccc3N)cc2)Oc2c(NC(=O)c3cnccn3)cccc2C1=O,-92*,.,0,106*,104*,104*,32,52*
CN(C)CC(=O)N1[C@@H]2c3ccc(-c4ccc(F)cc4)c(=O)n3C[C@@H]2[C@@H](CO)[C@@H]1C(=O)NC1CCCC1,-11,.,-1,101*,32,4,-6,-2
CO[C@H](CN(C)S(=O)(=O)c1cccc(Cl)c1)[C@H](C)CN([C@@H](C)CO)S(=O)(=O)c1cccc(Cl)c1,-52,-1,-1,99*,110*,24,49*,58*
C[C@@H]1CCCCO[C@H](CN(C)Cc2ccc(Cl)c(Cl)c2)[C@H](C)CN([C@@H](C)CO)C(=O)c2cc(NC(=O)Nc3ccc4c(c3)OCO4)ccc2O1,-86*,1,-2,101*,96*,117*,19,-1
C[C@H]1CN([C@@H](C)CO)S(=O)(=O)c2ccc(C3=CCCCC3)cc2O[C@@H]1CN(C)Cc1cncnc1,-22,2,2,102*,102*,63,55*,69*
COc1ccccc1S(=O)(=O)N(C)C[C@@H]1Oc2ncc(-c3ccc(C)cc3)cc2C(=O)N([C@@H](C)CO)C[C@H]1C,-11,-1,-2,101*,102*,65,28,55*
SMILES,Pf Dd2 growth,IDH1 R132H inh,KDM4C inh,T cruzi growth-1,T cruzi growth-2,T cruzi growth-3,NIH3T3 tox,NIH3T3 tox 2
C[C@@H]1CCCCO[C@H](CN(C)S(=O)(=O)c2ccc(Cl)cc2)[C@@H](C)CN([C@H](C)CO)C(=O)c2cc(NS(=O)(=O)c3ccc(Cl)cc3)ccc2O1,-15,3,0,32,.,.,.,.
C[C@H](CO)N1C[C@H](C)[C@@H](CN(C)CC2CCCCC2)OCCCC[C@H](C)Oc2ccc(NC(=O)Nc3ccc(F)cc3)cc2C1=O,-70,0,-1,114*,98*,111*,24,103*
C[C@@H]1CCCCO[C@@H](CN(C)S(=O)(=O)c2ccccc2)[C@H](C)CN([C@H](C)CO)C(=O)c2cc(NS(=O)(=O)c3ccc(Cl)cc3)ccc2O1,-60,.,-4,110*,101*,?,-9,11
COc1ccc(C#Cc2ccc([C@H]3[C@H](CO)N4CCCCN(Cc5ccncc5)C[C@@H]34)cc2)cc1,-58,.,4,90*,109*,85,49*,105*
COc1ccccc1S(=O)(=O)N(C)C[C@H]1Oc2cc(C#CCC3CCCC3)ccc2S(=O)(=O)N([C@@H](C)CO)C[C@@H]1C,-55,0,14,.,.,.,.,.
C[C@@H]1CN([C@@H](C)CO)C(=O)c2cc(NC(=O)Nc3ccc4c(c3)OCO4)ccc2O[C@H]1CN(C)Cc1ccc(-c2ccccc2)cc1,-27,.,-1,96*,102*,91,32,82*

# From PubChem
